# Published values of several laboratories.
# Target: MAP/microtubule affinity-regulating kinase 4 (MARK4, Homo sapiens, UniProt Q96L34)
# Effect on: enzyme activity
# Action: inhibitor
# Residues used in one study (Q96L34 1-752): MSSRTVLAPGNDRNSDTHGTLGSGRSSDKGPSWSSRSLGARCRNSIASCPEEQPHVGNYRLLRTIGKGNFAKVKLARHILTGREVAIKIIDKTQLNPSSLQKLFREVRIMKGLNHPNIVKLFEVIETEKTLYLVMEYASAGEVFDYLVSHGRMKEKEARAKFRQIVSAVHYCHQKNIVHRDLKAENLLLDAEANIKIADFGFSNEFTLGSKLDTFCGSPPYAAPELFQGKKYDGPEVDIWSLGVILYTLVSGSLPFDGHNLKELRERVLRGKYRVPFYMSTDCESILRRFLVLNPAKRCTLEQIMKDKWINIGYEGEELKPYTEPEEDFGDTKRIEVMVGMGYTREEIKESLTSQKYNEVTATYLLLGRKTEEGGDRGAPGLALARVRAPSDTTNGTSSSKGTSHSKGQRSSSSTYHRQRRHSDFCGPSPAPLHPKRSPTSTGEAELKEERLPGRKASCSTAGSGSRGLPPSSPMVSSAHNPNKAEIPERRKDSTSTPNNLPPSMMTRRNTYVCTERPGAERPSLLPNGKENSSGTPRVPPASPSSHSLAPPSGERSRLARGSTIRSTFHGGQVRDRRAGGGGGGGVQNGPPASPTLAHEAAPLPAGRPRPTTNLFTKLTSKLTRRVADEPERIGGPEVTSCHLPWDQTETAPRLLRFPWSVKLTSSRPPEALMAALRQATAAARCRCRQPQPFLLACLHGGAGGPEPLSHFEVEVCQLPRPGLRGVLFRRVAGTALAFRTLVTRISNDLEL
Compound,assay,conditions,remaining activity [%]
Cc1ccc(Nc2nccc(N(C)c3ccc4c(C)n(C)nc4c3)n2)cc1S(N)(=O)=O,,0.5 µM,98
CC(C)(C)c1nc(-c2cccc(NS(=O)(=O)c3c(F)cccc3F)c2F)c(-c2ccnc(N)n2)s1,radiometric,1 µM,84
FC(F)c1nc2ccccc2n1-c1nc(N2CCOCC2)nc(N2CCOCC2)n1,,10 µM,89
CC(C)(C)c1nc2c(s1)c1nc(N)ncc1c1ccc(NS(=O)(=O)c3c(F)cccc3F)c(F)c12,radiometric,1 µM,88
NS(=O)(=O)c1ccc(CNc2ccnc(Nc3cccc(NC(=O)N4CCCC4)c3)n2)cc1,radiometric,1 µM,99
COc1cc(Nc2cnc(C#N)c(O[C@H](C)CN(C)C)n2)ncc1-c1cnn(C)c1,radiometric,1 µM,105
Cc1sc(C(=O)NC2COC2)cc1-n1cc(NC(=O)Nc2c(F)cccc2Cl)cn1,,10 µM,108
Cc1nn(CC(F)(F)F)cc1Nc1ncc(C2CC2)c(NCCc2c[nH]cn2)n1,radiometric,1 µM,88
Cc1ccc(C(=O)Nc2ccc(CN3CCN(C)CC3)c(C(F)(F)F)c2)cc1C#Cc1cnc2cccnn12,,23.5 nM,94
CC(C)(O)[C@H]1CC[C@H](Nc2ccc3ncc(-c4cccc(C(F)(F)F)c4)n3n2)CC1,,1 µM,97.8
Brc1cnc(Nc2cccc(CN3CCOCC3)c2)nc1NCCc1c[nH]cn1,radiometric,1 µM,3
Cn1c(=O)n(-c2ccc(C(C)(C)C#N)cc2)c2c3cc(-c4cnc5ccccc5c4)ccc3ncc21,,10 µM,81
Cc1nn(CC(F)(F)F)cc1Nc1nccc(NCc2ccc(S(N)(=O)=O)cc2)n1,radiometric,1 µM,101
O=C(Nc1cnn(-c2csc(C(=O)NC3COC3)c2)c1)Nc1c(F)cccc1Cl,,5 µM,97.9
Cc1nn(CC(F)(F)F)cc1Nc1nccc(NCCCNC(=O)C2CCC2)n1,radiometric,1 µM,113
COc1cc(Cl)c(C(=O)N[C@@H](CN[C@H]2CC[C@@H](N)CC2)Cc2ccc(C#N)cc2)cc1-c1ccc(CN[C@H](C)c2ccc(C)cc2)o1,,1 µM,91
